Lmaj promast – inhibitors of Leishmania major promastigote growth. Leishmania major promastigotes, resazurin fluorescence viability. inhibition, % at 10 µM. hit rate 9% among 200,000; in the data active means inhibition above about 50%;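 further: promastigotes grown with compound for 44 hours at 28 °C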
CHOP UPR activ – apoptotic UPR (CHOP) activation; hit rate 0.34% among 330,000; CHO-CHOP luciferase reporter, luminescence; percent of tunicamycin response over DMSO baseline; AID 449763; activation, % at 10 µM;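 active means at 10 µM dose, activation of 40% or more, normalized to positive control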;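 further: 100% = tunicamycin at 10 µg/mL and 0% = DMSO alone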
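Material: CHO-CHOP cells, stable luciferase reporter of PERK-eIF2a-CHOP signalling; quantity: 500 reporter cells seeded per well; buffer or medium: F12 medium containing 10% fetal bovine serum; compound: one dose, 10 µM in 0.5% DMSO; incubation: 6 h compound treatment, 37 °C; measured by: Steady-Glo luciferase luminescence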
XBP1 UPR activ – adaptive UPR (XBP1) activation; CHO-XBP1 luciferase reporter, IRE1-XBP1 UPR activation, luminescence; percent of tunicamycin response, DMSO as zero; activation, % at 20 µM; hit rate 0.33% among 330,000;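 active means versus positive control, 20 µM dose yields 30% or more activation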;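 further: 100% = tunicamycin at 10 µg/mL and 0% = DMSO only wells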
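Material: CHO-XBP1 cells stably carrying IRE1-XBP1-driven luciferase reporter | Medium: F12 with 10% serum | Compound dosing: 20 µM single concentration, DMSO 1% | Incubation: Overnight seeding at 37 °C, 6 h compound treatment at 37 °C | Detection: Steady-Glo luminescence read | Read-out basis: % activation of reporter signal versus tunicamycin and DMSO controls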
T cruzi inh – T. cruzi replication inhibition | hit rate 1.4% among 300,000 | AID 1885 | T. cruzi beta-gal in NIH3T3, luminescence, 90 h | inhibition, % (no concentration beside the values);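 active means mean inhibition across valid replicates above about 55%, limit read from the data; inconclusive means mean below that limit but half or more replicates reach it; inactive means mean below it, under half of replicates reach it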;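 further: signal also drops with host cell toxicity which is not excluded here; 0% = plate median of DMSO wells and 100% = zero luminescence signal; higher percent means less beta-gal luminescence so fewer parasites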
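System – NIH/3T3 host cells with β-galactosidase reporter T. cruzi · Doses – single 50 nL compound addition per well in DMSO · Reagent – 5000 T. cruzi trypomastigotes/well · Medium – Low-serum DMEM with 2% FBS · Timing – ≥90 h infection period, 3 h prior cell attachment · Evaluation – parasite load inhibition, % · Technique – GalScreen luminescence, 60 min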
CHOP inhibitor – CHOP inhibition in unfolded protein response; inhibition, % at 10 µM; CHO-K1 CHOP-promoter luciferase, tunicamycin-induced, 15-18 h; hit rate 3.8% among 220,000;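 active means compounds that reduced the stress-induced luciferase reporter signal by more than about 70% of percent inhibition, limit read from the data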;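 further: 0% = tunicamycin plus vehicle and 100% = wells without tunicamycin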
Dynein transport – dynein cargo transport inhibition; 3617.4 mouse cells, GR-EGFP nuclear translocation imaging; test concentration mostly 20 µM; stimulated with dexamethasone, 1 µM; stronger effect = lower value; z-score, hits read low; hit rate 0.47% among 220,000;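 active means plate z-score of nuclear minus cytoplasmic receptor signal below a set negative limit, without overly bright fluorescence or cell loss, cut at about -3.5 in these data, passing the limit was not always enough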;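 further: z-score of nuclear minus cytoplasmic ring GR-EGFP intensity difference per well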
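Schedule: 48 h induction, then 1 h compound, then 30 min agonist, 37 °C. Buffer or medium: tetracycline-free induction medium containing charcoal-stripped FBS. Reagent: 1.0 µM final dexamethasone stimulus. Evaluation: nuclear versus cytoplasmic GR-EGFP signal, averaged per well. Signal: high-content fluorescence imaging after fixation.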
UPR CHOP confirm – apoptotic UPR (CHOP) activation, confirmed; shares compounds with CHOP UPR activ; CHO-CHOP cells, CHOP-luciferase reporter luminescence; percent of tunicamycin response, DMSO as zero; activation, % at 10 µM; hit rate 64% among 1,000; in the data active means activation above about 33%;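 further: 0% = DMSO wells and 100% = tunicamycin 10 µg/mL wells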
XBP1 UPR conf – adaptive UPR (XBP1) activation, confirmed; shares compounds with XBP1 UPR activ; CHO-XBP1 IRE1-XBP1 luciferase reporter, luminescence; activation, % at 20 µM; hit rate 63% among 1,000; AID 485299;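 active means reporter signal at least 30% of the positive control's activation in two or more of four replicate wells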;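 further: plate controls were DMSO negative control for no effect and tunicamycin 10 µg/mL positive control for full effect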
* hit, by the source's call; u = inconclusive; x = no result shown. The full list was thinned out, with hits kept by preference.

SMILES	Lmaj promast	CHOP UPR activ	XBP1 UPR activ	T cruzi inh	CHOP inhibitor	Dynein transport	XBP1 UPR conf	others
C=CCN1C(=O)/C(=C/c2ccc(Br)s2)C(=O)NC1=S	x	2	-8	-10	x	x	x
CCCCCn1c(NC(=O)c2ccco2)c(C(=O)OCC)c2nc3ccccc3nc21	10	4	26	1	-70	-0.68	x
CCCC[C@@H](C)C[C@@H](C)C(=O)N(C)[C@@H](CC(C)C)C(=O)N[C@H](C(=O)N(C)[C@H](C(=O)N1C[C@@H](O)C[C@H]1C(=O)N1C(=O)C=C[C@@H]1C)C(C)C)C(C)OC(C)=O (some centres undefined)	x	73*	51*	x	x	x	74*	UPR CHOP confirm=46*
Cc1ccc(C[n+]2c(-c3ccc(C)cc3)cc(-c3ccc(C)cc3)cc2-c2ccc(C)cc2)cc1	x	77*	42*	47	x	x	19	UPR CHOP confirm=238*
O=C(O)c1ccc(-[n+]2c(-c3ccccc3)cc(-c3ccccc3)cc2-c2ccccc2)cc1	x	-1	-2	2	x	x	x
Cc1nc(-c2ccc(-c3ccc(C(=O)N4CCc5cc6c(cc54)C4(CCN(C)CC4)CO6)cc3)c(C)c2)no1	x	x	x	x	17	x	x
CCCCOc1ccc(CC2C(=O)N(C)C(=O)N(C)C2=O)cc1	-10	1	-2	2	-13	-0.5	x
NS(=O)(=O)c1ccc(N=Cc2c(O)n(C3CCCCC3)c(=O)n(C3CCCCC3)c2=O)cc1	65*	3	46*	u	112*	1.5	40*
O=C1NC(=O)N(Cc2ccc(F)cc2)C(=O)/C1=C/c1cccs1	5	8	39*	-6	55	1	40*
CN(C)c1ccc(/C=C/[N+](=O)[O-])cc1	32	18	59*	-1	-74	-0.62	33*
O=C1/C(=C\c2ccc(Cl)cc2Cl)N2CCC1CC2	x	0	1	5	13	-2	x
CCc1ccc(N2C(=O)NC(=O)/C(=C\c3cccn3CCOc3ccc(C(C)C)cc3)C2=O)cc1	95*	23	51*	11	87*	-0.51	41*
CCOC(=O)C1(c2ccccc2)CCN(CC(=O)Nc2ccc(C)cc2)CC1	9	-1	-3	5	31	0.3	x
NC(N)=N/N=C/c1ccc(N(c2ccccc2)c2ccccc2)cc1	x	74*	62*	42	x	x	3	UPR CHOP confirm=31
CCCCCCn1c(O)c(C=NC2CCCCC2N)c(=O)[nH]c1=O (centres undefined)	0	-1	30*	-7	68	0.74	14
N#Cc1ccccc1Cn1cc(C(=O)c2ccccc2F)c2ccccc21	49	0	0	-62	0	-0.99	x

Assay outcomes deposited in PubChem by several laboratories.
